Compound activity deposited in PubChem BioAssay by several laboratories.
BB579 growth dn = growth inhibitors of yeast BB579 in restrictive medium, primary screen, yeast lifespan-shortening project, S. cerevisiae; 140,000 tested, 0.51% active; inhibition, % at 10 µM; OD615, 48 h;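 active = inhibition above a set limit, 3 SD over the mean compound inhibition, cut at about 44% in these data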
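test system = yeast BB579 (DeaD) | buffer or medium = restrictive CSMM-D medium | doses = single compound dose of 10 µM, 0.25% DMSO final | times = 4 h preincubation and 48 h exposure at 30 °C | technique = culture absorbance at 615 nm | benchmarks = amphotericin B 10 µg/mL, positive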
Yeast life ext = compounds extending yeast replicative lifespan, primary screen, S. cerevisiae, OD615. S. cerevisiae growth with nicotinamide; deaD strain in restrictive glucose medium. inhibition of the nicotinamide effect, % at 10 µM. 130,000 tested, 0.68% active. AID 775, 2007;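 active = inhibition above a set limit, placed 3 SD over the median of all compounds, cut at about 26% in these data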;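 also: 0% = nicotinamide-treated wells and 100% = cells grown without nicotinamide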
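Assay system: engineered S. cerevisiae DeaD replicative-lifespan strain, galactose-grown log-phase cells; Buffer or medium: CSMM-D glucose medium, restrictive; Probe or stimulus: nicotinamide 1.5 mM; Compound: single dose 10 µM compound, 0.25% DMSO; Schedule: 4 h preincubation then 48 h treatment at 30 °C; Technique: OD615 measurement.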
RAM inhibit = inhibitors of the yeast RAM network, primary screen, dse1pr::URA3 reporter, 5-FOA selection. AID 868, 2007. 190,000 tested, 1.8% active. S. cerevisiae dse1pr::URA3 reporter, 5-FOA growth OD615, 2 d; analog-sensitive cbk1-as2 kinase mutant strain. inhibition, % at 50 µM;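 active = inhibition above a set limit, 3 SD over mean compound inhibition, cut at about 8.4% in these data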;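 also: 0% = DMSO-only wells with no growth and 100% = 10 µM 1-NA-PP1 full growth; inhibition rescues growth on 5-FOA so higher OD means more RAM inhibition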
Insulin prom up = insulin promoter activators in MIN6 cells, imaging, high-content screening, mouse beta cells; MIN6 insulin promoter-GFP reporter; stronger effect = higher value; z-score at 5 µM; 190,000 tested, 0.3% active; AID 1625, 2009;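 active = z-score above 3 at 5 µM with at least 500 cells counted in the well; inconclusive = wells under 500 cells, flagged as cytotoxic or low count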
Insulin prom inh = inhibitors of insulin promoter-driven GFP, primary screen, imaging, TRM-6 cells, eGFP reporter, cell count; 130,000 tested, 0.9% active; inhibition, % at 2 µM; reporter expression induced with tamoxifen;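 active = inhibition above the mean plus 3 SD, with well images judged a real hit on visual review, cut at about 60% in these data, passing the limit was not always enough; inconclusive = inhibition over the cutoff but images rejected on review; inactive = inhibition not above the cutoff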
Numbers without * were called inactive; ? = inconclusive; nt = not tested or not shown. Compounds with a hit are over-represented: about 3.1% of the library has one in this group of screens.

SMILES	BB579 growth dn	Yeast life ext	RAM inhibit	Insulin prom up	Insulin prom inh
COc1cc(CNC(=O)C2CCCN2S(=O)(=O)c2ccccc2)cc(OC)c1OC (configuration not stated)	nt	nt	2	-0.09	-79
O=C(O)C1CCCCC1C(=O)NCCC(c1ccccc1)c1ccccc1 (configuration not stated)	-25	-15	-1	0.23	-32
CC(C)CC(=O)/C(=C\c1ccc(Cl)cc1Cl)n1cncn1	61*	-3	-1	-0.6	57
Cc1nc2c(=O)n(C)c(=O)n(C)c2nc1Cl	5	75*	1	-0.6	18
COc1ccc(N2Cc3cccc(C(=O)NC(C)CCc4ccco4)c3C2=O)cc1 (configuration not stated)	-81	-6	7	0.09	nt
CC(/C=N/NC(=O)c1ccncc1)=C\c1ccc(C(C)C)cc1	0	-14	-1	3.2*	23
CCSCc1nc2ccccn2c1Br	nt	nt	1	-0.84	76*
CC(=O)c1ccc(N=Cc2c(O)n(-c3cc(Cl)ccc3N3CCOCC3)c(=O)c3ccccc23)cc1	-28	-3	8.6*	-0.58	46
CCSc1nc(N)nc(-c2cccs2)c1C#N	84*	-18	-2	-0.03	nt
O=C(CSc1ccc2c(c1)OCCO2)NC(=O)Cc1ccccc1	-26	1	1	0.13	23
Cc1c(N2C(=O)C(=O)/C(=C(/O)c3ccc(Br)cc3)C2c2cccnc2)c(=O)n(-c2ccccc2)n1C (configuration not stated)	nt	nt	1	-0.2	28
CCOC(=O)COn1c(=O)c[n+]([O-])c2ccccc21	-25	-3	1	-1	100*
COc1ccc(C)cc1NC(=O)CSc1nnc(-c2ccccn2)n1Cc1ccco1	-33	-18	3	0.63	-55
CN(C)c1ccc([C@@H]2[C@@H]([N+](=O)[O-])[C@H]3C=Cc4ccccc4N3[C@H]2C(=O)c2ccc(Cl)cc2)cc1	-9	32*	2	-2.3	nt
O=C(Nc1ccc(Cl)cc1F)c1ccc(COc2c(F)c(F)c(F)c(F)c2F)o1	11	-13	2	0.22	nt
O=C(O)Cc1ccc2sc(-c3ccccc3)nc2c1	49*	-9	0	0.64	28
CC1=CC2=NC(=O)CC(C)(C(=O)N(CC(=O)NC3CCCC3)c3cc(C)cc(C)c3)N2C=C1 (configuration not stated)	nt	nt	4	0	nt
COc1ccc(C(C(=O)NC2CCCC2)N(Cc2cccs2)C(=O)c2ccn[nH]2)cc1OC (configuration not stated)	nt	nt	2	0.76	nt
O=CN(/C=C1\Sc2ccccc2C1=O)Cc1ccccc1	-26	48*	0	-0.3	-17
CC(C)C(=O)Nc1ccc(NC(=O)c2cc3ccccc3o2)cc1	-77	-9	1	0.57	28
CN(C)c1ccc(-c2noc(C3CCN(S(=O)(=O)c4cccc(C(=O)O)c4)CC3)n2)cc1	-51	-2	9.8*	0.41	3
CC(=O)c1c(Nc2ccc3c(c2)OCCO3)oc(C)cc1=O	1	27*	-1	-0.04	nt
Cc1ccc(-n2ccnc2SCC(=O)O)cc1C	nt	nt	nt	0.37	nt
COC(=O)CSc1nc(-c2ccccc2)c2c(c1C#N)CCCC2	-52	0	8.6*	0.21	22
CC(/C=N/NC(=O)c1cccnc1)=C\c1ccccc1	nt	nt	0	-0.1	50
SMILES	BB579 growth dn	Yeast life ext	RAM inhibit	Insulin prom up	Insulin prom inh
COc1ccc(Cc2noc(CN3CCCN(C4Cc5ccccc5C4)CC3)n2)cc1OC	nt	nt	2	-1.2	nt
CC1=NN(Cc2ccccc2)C(=O)C1C(c1ccccc1)C(C#N)C#N (configuration not stated)	-26	38*	2	0.45	17
CCc1ccc(C(=O)CN2C(=O)C(C)N(c3ccc(C)cc3)C2=O)cc1 (configuration not stated)	-32	3	4	0.05	-24
CCCOCc1ccc(O)c2ncccc12	nt	nt	nt	-1.7	nt
CCOC(=O)c1cnc(SC)nc1Oc1cccc(NC(=O)c2cccc(Cl)c2Cl)c1	-75	0	9.4*	1.3	-27
CCN(CC)S(=O)(=O)c1ccc(N2CCOCC2)c(NC(=O)Cc2cccc3ccccc23)c1	-13	1	2	-0.28	-62
CC(=O)Nc1ccc(NC(=O)CSc2nnc(C)c(=O)[nH]2)cc1	nt	nt	2	-0.19	nt
COc1ccc(C(=O)Nc2nc3nccc(-c4ccccc4)n3n2)cc1	-26	3	6	-1.2	8
O=C(NCc1ccc(Cl)s1)c1cc(COc2c(F)cccc2F)on1	nt	nt	9.1*	nt	20
C/C(=N\NC(=S)NCc1ccccc1)c1ccc(Br)cc1	nt	nt	9.9*	0.33	nt
O=C(NCc1ccccc1)C1=C[C@H](c2ccc(Br)cc2)C[C@H](OCc2ccc(CO)cc2)O1	nt	nt	11*	0.14	nt
CCN(CC)S(=O)(=O)c1ccc(NC(=O)COC(=O)CNS(=O)(=O)/C=C/c2ccccc2)cc1	-40	0	8.4*	nt	nt
Cc1ccc2[nH]c3c(=S)nc[nH]c3c2c1	-18	9	8	-0.08	78*
CCOC(=O)CSc1nc2cc(C(F)(F)F)cnc2n1C	nt	nt	nt	-0.03	nt
C=CCN(C(=O)CNC(=O)c1ccco1)C(C(=O)NC1CCCCC1)c1ccccc1 (configuration not stated)	-22	-19	9.2*	1.1	nt
Cc1ccc(S(=O)(=O)N2CCCCC2)cc1NC(=O)COC(=O)Cc1ccc(Cl)cc1	-9	2	2	nt	-3
O=C(CSc1nnc(-c2ccco2)n1Cc1ccco1)Nc1ccccc1	-19	-8	11*	-0.14	-10
COc1c(Br)cc(Br)cc1/C=N/n1c(C)nnc1C	-79	37*	0	-1	0
O=C(c1ccc(COc2c(F)c(F)cc(F)c2F)o1)N1CCN(c2ccccc2)CC1	-18	nt	11*	nt	-42
Cc1cc(Nc2ccccc2)c2c([N+](=O)[O-])ccc(C)c2n1	2	-5	1	-1.1	-57
Oc1ccccc1N1CCN(CC(O)COCc2ccccc2Cl)CC1 (configuration not stated)	nt	nt	1	-0.42	-29
Cc1cc[n+](CC2OCc3ccccc3CO2)cc1	nt	nt	3	-0.66	nt
Cc1cc(-c2nnc3n2N=C(c2ccc(F)cc2)CS3)n[nH]1	nt	nt	nt	-0.14	nt
COc1cc2c(cc1NC(=O)c1cccc(Br)c1)CCCC2	-44	4	9.3*	-0.91	17
O=C(/C=C/c1ccc(O)c(O)c1)c1ccc(S(=O)(=O)N2CCCCCC2)cc1	-32	1	9.4*	nt	7
SMILES	BB579 growth dn	Yeast life ext	RAM inhibit	Insulin prom up	Insulin prom inh
COc1ccc(-c2csc(N(Cc3ccco3)C(=O)c3cccs3)n2)cc1	nt	nt	nt	-0.38	nt
COc1ccc(N2CCN(C(c3ccc4ncccc4c3)c3nnnn3C(C)C)CC2)cc1 (configuration not stated)	nt	nt	nt	-0.62	nt
CCCCN(C(=O)NC(=O)Nc1ccc(C)cn1)S(C)(=O)=O	2	-2	-1	1.7	nt
CN(C)S(=O)(=O)c1cccc(NC(=O)CSc2nc3c(cc2C#N)C(=O)CC(C)(C)C3)c1	-26	-3	6	0.73	nt
C=CCN1C(=O)C2(NNc3ccccc3O2)c2ccccc21 (configuration not stated)	4	-10	2	0.54	-103
Oc1ccc(-c2nc3ccc4ccccc4c3c3c2CCC3)cc1O	20	-9	2	-1.1	nt
